Experiment [1] addresses Epidermal growth factor receptor (Homo sapiens) (UniProt P00533). The experiment is described as follows: Inhibition of EGFR phosphorylation at Tyr1068 residue in human HCT116 cells at 20 uM after 72 hrs by Western blot analysis. The experiment is classed as cell-based. The settings on record: HCT-116. Put shortly: (§1)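 HCT116 or HT29 seeded at 8 × 10⁴ cells/ml in 15 cm dishes for 24 h, then treated for 72 h at 20 µM or at 5, 10 and 20 µM. Whole-cell lysates were made in Tris-HCl/NaCl/Triton buffer with phosphatase and protease inhibitors (pH 7.5), sonicated and cleared at 10,000g; protein was measured by BCA. Blots were blocked in 5% milk/TBST and developed by ECL. P-EGFR(Tyr1068) and total EGFR bands were normalized to β-tubulin, as means of three experiments.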
For orientation: In western blotting, separated proteins are transferred to a membrane and probed.

In experiment [2] the test system is HT-29. Briefly: Cytotoxicity against human HT-29 cells assessed as growth inhibition after 48 hrs by resazurin assay. The class given is functional, cell-based. Conditions: for pIC50: HT-29, 48 h. Put shortly:
(§2)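 HCT116 or HT29 seeded at 2000 cells/well, grown 24 h, then given fresh complete McCoy's 5A (5% FBS, 0.1% DMSO final) containing serial compound concentrations for 48 h. Resazurin was added for 16 h and fluorescence read at ex 544/em 595 nm as a measure of living cells. IC50 was calculated by the Logit approach; values are mean ± SD.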
In general terms: Alamar Blue is a resazurin reagent that responds to reducing activity.

Experiment [3] concerns HCT-116. The experiment is described as follows: Induction of apoptosis in human HCT116 cells assessed as PARP cleavage at 20 uM after 72 hrs by Western blot analysis. The class given is functional, cell-based. Put shortly:
(§3)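 HCT116 only, seeded at 8 × 10⁴ cells/ml in 15 cm dishes for 24 h, then treated for 72 h at 20 µM or at 5, 10 and 20 µM. Lysed in Triton lysis buffer (pH 7.5) with inhibitors, sonicated, and protein assayed by BCA. Western blots were developed by ECL. Band intensities were normalized to β-actin, as means of three independent experiments; the Bax/Bcl-2 ratio was expressed relative to untreated control.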

The subject of experiment [4] is HCT-116. The experiment is described as follows: Cytotoxicity against human HCT116 cells assessed as growth inhibition after 48 hrs by resazurin assay. The class given is functional, cell-based. Conditions: for pIC50: HCT-116, 48 h. Put shortly:
as §2

Experiment [5] concerns HCT-116. The experiment is described as follows: Induction of apoptosis in human HCT116 cells assessed as effect on HSP-90 expression at 20 uM after 72 hrs by Western blot analysis. The experiment is classed as functional, cell-based. Put shortly:
as §3

Experiment [6] has as its target Epidermal growth factor receptor (Homo sapiens) (UniProt P00533). Briefly: Inhibition of EGFR signaling in human HCT116 cells assessed as effect on CDK2 expression at 20 uM after 24 hrs by Western blot analysis. The settings on record: HCT-116. The class given is cell-based.
Experiment [7] relates to HCT-116. Briefly: Cell cycle arrest in human HCT116 cells assessed as increase in G2/M population at 20 uM after 24 hrs by flow cytometry relative to control. The class given is functional. The method, boiled down:
(§4)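 HCT116 or HT29 cells seeded at 4 × 10⁴ cells/ml in 6-well plates and left 24 h to attach, then exposed for 24 h in complete McCoy's 5A (5% FBS) with 0.1% DMSO final, at 5, 10 or 20 µM. Floating and trypsinized cells were pooled, PBS-washed, fixed overnight in 70% ethanol at 4 °C and stained with PI/RNase for 15 min at room temperature. Flow DNA content gave G0/G1, S and G2/M fractions as fold of control, from three independent assays.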
On the technique in general: A flow cytometer gives signals particle by particle.

Experiment [8] addresses Epidermal growth factor receptor (Homo sapiens) (UniProt P00533). Briefly: Inhibition of EGFR phosphorylation at Tyr1068 residue in human HT-29 cells at 20 uM after 72 hrs by Western blot analysis. The class given is cell-based. The method, boiled down: as §1
The subject of experiment [9] is HT-29. The experiment is described as follows: Cell cycle arrest in human HT-29 cells assessed as increase in G2/M population at 20 uM after 24 hrs by flow cytometry relative to control. The class given is functional. Put shortly: as §4
Experiment [10] deals with Epidermal growth factor receptor (Homo sapiens) (UniProt P00533). Briefly: Inhibition of EGFR signaling in human HCT116 cells assessed as effect on CDK4 expression at 20 uM after 24 hrs by Western blot analysis. The class given is cell-based. Conditions: HCT-116.
Sequence of Epidermal growth factor receptor (Homo sapiens) (P00533 whole entry): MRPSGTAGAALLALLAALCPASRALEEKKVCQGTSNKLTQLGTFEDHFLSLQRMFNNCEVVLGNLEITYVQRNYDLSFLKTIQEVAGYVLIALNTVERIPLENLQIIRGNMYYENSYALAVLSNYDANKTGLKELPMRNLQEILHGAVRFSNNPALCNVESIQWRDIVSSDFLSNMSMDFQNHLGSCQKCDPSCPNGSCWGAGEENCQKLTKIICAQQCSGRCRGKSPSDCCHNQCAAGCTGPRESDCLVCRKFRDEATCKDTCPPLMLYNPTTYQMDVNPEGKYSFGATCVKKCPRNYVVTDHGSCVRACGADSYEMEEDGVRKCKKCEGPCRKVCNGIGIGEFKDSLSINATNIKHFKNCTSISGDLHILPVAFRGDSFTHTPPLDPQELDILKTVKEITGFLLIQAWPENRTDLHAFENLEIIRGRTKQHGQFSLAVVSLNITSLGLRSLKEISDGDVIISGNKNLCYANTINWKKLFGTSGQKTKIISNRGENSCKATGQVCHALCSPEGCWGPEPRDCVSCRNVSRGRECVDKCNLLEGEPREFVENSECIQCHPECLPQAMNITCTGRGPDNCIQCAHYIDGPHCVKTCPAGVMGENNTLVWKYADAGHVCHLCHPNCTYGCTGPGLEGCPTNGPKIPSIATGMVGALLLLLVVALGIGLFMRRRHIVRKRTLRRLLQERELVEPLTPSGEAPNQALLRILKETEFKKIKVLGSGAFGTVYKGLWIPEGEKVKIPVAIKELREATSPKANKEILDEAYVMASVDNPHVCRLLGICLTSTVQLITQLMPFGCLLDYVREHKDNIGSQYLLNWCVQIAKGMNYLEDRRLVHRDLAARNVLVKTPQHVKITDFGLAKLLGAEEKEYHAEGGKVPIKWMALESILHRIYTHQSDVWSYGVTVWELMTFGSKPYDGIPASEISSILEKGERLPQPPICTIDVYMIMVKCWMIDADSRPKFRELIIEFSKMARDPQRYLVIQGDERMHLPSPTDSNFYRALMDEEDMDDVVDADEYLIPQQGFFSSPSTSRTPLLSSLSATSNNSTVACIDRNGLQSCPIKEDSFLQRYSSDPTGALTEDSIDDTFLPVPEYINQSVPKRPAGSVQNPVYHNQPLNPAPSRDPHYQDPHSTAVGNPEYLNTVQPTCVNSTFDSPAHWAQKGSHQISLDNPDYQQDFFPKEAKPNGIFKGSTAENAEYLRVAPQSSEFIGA
Experiment [11] concerns HCT-116. The experiment is described as follows: Induction of apoptosis in human HCT116 cells assessed as ratio of Bax to Bcl-2 expression at 20 uM after 72 hrs by Western blot analysis relative to control. The class given is functional. The method, boiled down: as §3
For experiment [12], the system named is HCT-116. The experiment is described as follows: Inhibition of EGFR protein expression in human HCT116 cells at 20 uM after 72 hrs by Western blot analysis. The class given is functional, cell-based. Put shortly: as §1
The subject of experiment [13] is HT-29. The experiment is described as follows: Inhibition of EGFR protein expression in human HT-29 cells at 20 uM after 72 hrs by Western blot analysis. The experiment is classed as functional, cell-based. The method, boiled down: as §1
For experiment [14], the system named is HCT-116. Briefly: Induction of apoptosis in human HCT116 cells assessed as caspase-3 activation at 20 uM after 72 hrs by Western blot analysis. The class given is functional, cell-based. The method, boiled down: as §3
Experiment [15] has as its target Epidermal growth factor receptor (Homo sapiens) (UniProt P00533). Briefly: Inhibition of EGFR signaling in human HCT116 cells assessed as induction of p21 WAF-1/CIP-1 expression at 20 uM after 24 hrs by Western blot analysis relative to control. The experiment is classed as cell-based. The settings on record: HCT-116.
The test system of experiment [16] is HCT-116. Briefly: Induction of apoptosis in human HCT116 cells assessed as reduction in Bcl-2 expression at 20 uM after 72 hrs by Western blot analysis. The experiment is classed as functional, cell-based. The method, boiled down:
as §3

Experiment [17] addresses Epidermal growth factor receptor (Homo sapiens) (UniProt P00533). The experiment is described as follows: Inhibition of EGFR signaling in human HCT116 cells assessed as inhibition of cyclin E1 expression at 20 uM after 24 hrs by Western blot analysis. The class given is cell-based. Conditions: HCT-116.
Experiment [18] has as its system HCT-116. Briefly: Induction of apoptosis in human HCT116 cells assessed as effect on HSP-70 expression at 20 uM after 72 hrs by Western blot analysis. The experiment is classed as functional, cell-based. Put shortly:
as §3

In experiment [19] the test system is HCT-116. The experiment is described as follows: Induction of apoptosis in human HCT116 cells assessed as increase in Bax expression at 20 uM after 72 hrs by Western blot analysis. The experiment is classed as functional, cell-based. The method, boiled down: as §3
The target of experiment [20] is Epidermal growth factor receptor (Homo sapiens) (UniProt P00533). Briefly: Inhibition of EGFR signaling in human HCT116 cells assessed as inhibition of Rb expression at 20 uM after 24 hrs by Western blot analysis. The class given is cell-based. Conditions: HCT-116.
For experiment [21] the target is unchanged. Briefly: Inhibition of EGFR signaling in human HCT116 cells assessed as inhibition of cyclin D1 expression at 20 uM after 24 hrs by Western blot analysis. The settings on record: HCT-116. The experiment is classed as cell-based.

pIC50: −log10 of the molar value. Active and inactive are the calls of the source. The rule behind the calls is not given here. A value given as a limit tells only on which side of the number the result lay.

The term pIC50 denotes the negative decadic logarithm of the IC50, by convention in mol/L.

In the case of `CCNc1nc(/C=C/c2ccc(OC)c(OC)c2)cc(/C=C/c2ccc(OC)c(OC)c2)n1`, the inhibition result in [1], in experiment [6], in experiment [8], in experiment [10], in experiment [12] and in [13] was “inactive” each time. Besides, the inhibition result in experiment [17], in [20] and in experiment [21] was “inactive” in each case. The “growth inhibition (GI)” value in experiment [2] and in experiment [4] was “Dose-dependent effect” each time. In addition, the negative-log IC50 (pIC50) was 4.41 in experiment [2] and 4.33 in experiment [4]. Besides, the result in experiment [3], in experiment [5], in experiment [14] and in [18] was inactive. Also, the “fold change (FC)” value in experiment [7] was 1.03; in [9], 1.1; in [15], 20. The Ratio in experiment [11] is 1.57. For the same molecule, the outcome in [16] and in experiment [19] was Active.

Turning to `CCCNc1nc(/C=C/c2ccc(OC)c(OC)c2)cc(/C=C/c2ccc(OC)c(OC)c2)n1`, in [2], the “growth inhibition (GI)” value was “Dose-dependent effect” and the pIC50 is < 4.00. In [4], the “growth inhibition (GI)” value is “Dose-dependent effect” and the negative logarithm of the IC50 (pIC50) was 4.55.

The values above are taken from ChEMBL document CHEMBL2413001, “Exploring pyrimidine-substituted curcumin analogues: design, synthesis and effects on EGFR signaling” (Bioorg Med Chem, 2013).
